Source: ChEMBL document CHEMBL4619819, “Toward the Target: Tilorone, Quinacrine, and Pyronaridine Bind to Ebola Virus Glycoprotein” (ACS Med Chem Lett, 2020)

Legend:
[1] = Binding affinity to Ebola virus glycoprotein assessed as dissociation constant incubated for 20 to 30 mins by microscale thermophoresis; design: species or system Ebolavirus
In short: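 EBOV glycoprotein amine-labelled with RED-NHS dye, 2.5 nM final in 10 mM MES pH 5.0, 150 mM NaCl, 170 mM sodium malonate pH 5.2, plus 0.05% Tween 20 and 10 mM BME. 16-point 2-fold series from 250 μM to 7.629 nM, 2.5% DMSO final. Incubated 20–30 min. MST run at 20% excitation, high power, 23.0 °C, in quadruplicate. Kd from mass-action fit of Fnorm, with aggregated or outlier traces removed.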

Ebolavirus = test: Antiviral activity against Ebolavirus infected in human HeLa cells assessed as reduction in viral replication incubated for 48 hrs by luminescence based assay; type: functional, organism-based; details: Orthoebolavirus

| SMILES | Kd [1] | IC50 (Ebolavirus) | Kd ([1]; read-out: Kd) |
| --- | --- | --- | --- |
| NC(=O)c1nc(F)cnc1O [FAVIPIRAVIR] | Not Active |  |  |
| CCN(CC)CCOc1ccc2c(c1)C(=O)c1cc(OCCN(CC)CC)ccc1-2 [TILORONE] |  | 1140 to 1480 nM | 731 nM |
| C[C@H]1[C@H](OC(=O)CCC(=O)O)O[C@@H]2O[C@@]3(C)CC[C@H]4[C@H](C)CC[C@@H]1[C@@]24OO3 [ARTESUNATE] | Not Active |  |  |
| CN(C)CCOc1ccc(/C(=C(/CCCl)c2ccccc2)c2ccccc2)cc1 [TOREMIFENE] |  |  | 24800 nM |
| COc1ccc2nc3cc(Cl)ccc3c(Nc3cc(CN4CCCC4)c(O)c(CN4CCCC4)c3)c2n1 [PYRONARIDINE] |  | 820 to 1300 nM | 7340 nM |
| CCN(CC)CCCC(C)Nc1c2ccc(Cl)cc2nc2ccc(OC)cc12 (centres undefined) [QUINACRINE] |  | 1050 to 1480 nM | 7550 nM |
